# Activity calls are given as the source filed them. No cut-off for these calls is given here.
# Assays:
# Candida albicans [1] = assay: Antimicrobial activity against Candida albicans ATCC 10231 assessed as zone of inhibition at 1639 uM incubated overnight at 37 degC; type: functional, organism-based
# Summary of the method: (§1)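 Pure isolates screened against a panel of five bacteria and one fungus, each at a single concentration within 1639–5230 μM. A commercial antibiotic and antifungal agent were tested in parallel as references. Growth inhibition was recorded as the zone of inhibition.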
# Escherichia coli [2] = assay: Antimicrobial activity against Escherichia coli ATCC 25922 assessed as zone of inhibition at 1639 uM incubated overnight at 37 degC; type: functional, organism-based; summary of the method: as §1
# Staphylococcus aureus [3] = assay: Antimicrobial activity against Staphylococcus aureus ATCC 25923 assessed as zone of inhibition at 1639 uM incubated overnight at 37 degC; type: functional, organism-based; summary of the method: as §1
# Streptococcus pyogenes [4] = assay: Antimicrobial activity against Streptococcus pyogenes 345/1 assessed as zone of inhibition at 1639 uM incubated overnight at 37 degC; type: functional, organism-based; summary of the method: as §1
# Pseudomonas aeruginosa [5] = assay: Antimicrobial activity against Pseudomonas aeruginosa ATCC 27853 assessed as zone of inhibition at 1639 uM incubated overnight at 37 degC; type: functional, organism-based; summary of the method: as §1
# Staphylococcus aureus [6] = assay: Antimicrobial activity against methicillin-resistant Staphylococcus aureus 344/2-32 assessed as zone of inhibition at 1639 uM incubated overnight at 37 degC; type: functional, organism-based
# Streptococcus pyogenes [7] = assay: Antimicrobial activity against Streptococcus pyogenes 345/1 assessed as zone of inhibition at 2762 uM incubated overnight at 37 degC; type: functional; conditions: read-out: IZ; summary of the method: as §1
# Candida albicans [8] = assay: Antimicrobial activity against Candida albicans ATCC 10231 assessed as zone of inhibition at 2762 uM incubated overnight at 37 degC; type: functional, organism-based; summary of the method: as §1
# Pseudomonas aeruginosa [9] = assay: Antimicrobial activity against Pseudomonas aeruginosa ATCC 27853 assessed as zone of inhibition at 2762 uM incubated overnight at 37 degC; type: functional, organism-based; summary of the method: as §1
# Escherichia coli [10] = assay: Antimicrobial activity against Escherichia coli ATCC 25922 assessed as zone of inhibition at 2762 uM incubated overnight at 37 degC; type: functional, organism-based; summary of the method: as §1
# Staphylococcus aureus [11] = assay: Antimicrobial activity against methicillin-resistant Staphylococcus aureus 344/2-32 assessed as zone of inhibition at 2762 uM incubated overnight at 37 degC; type: functional, organism-based
# Staphylococcus aureus [12] = assay: Antimicrobial activity against Staphylococcus aureus ATCC 25923 assessed as zone of inhibition at 2762 uM incubated overnight at 37 degC; type: functional; conditions: read-out: IZ; summary of the method: as §1
# Candida albicans [13] = assay: Antimicrobial activity against Candida albicans ATCC 10231 assessed as zone of inhibition at 2450 uM incubated overnight at 37 degC; type: functional, organism-based; summary of the method: as §1
# Staphylococcus aureus [14] = assay: Antimicrobial activity against methicillin-resistant Staphylococcus aureus 344/2-32 assessed as zone of inhibition at 2450 uM incubated overnight at 37 degC; type: functional, organism-based
# Pseudomonas aeruginosa [15] = assay: Antimicrobial activity against Pseudomonas aeruginosa ATCC 27853 assessed as zone of inhibition at 2450 uM incubated overnight at 37 degC; type: functional, organism-based; summary of the method: as §1
# Streptococcus pyogenes [16] = assay: Antimicrobial activity against Streptococcus pyogenes 345/1 assessed as zone of inhibition at 2450 uM incubated overnight at 37 degC; type: functional, organism-based; summary of the method: as §1
# Staphylococcus aureus [17] = assay: Antimicrobial activity against Staphylococcus aureus ATCC 25923 assessed as zone of inhibition at 2450 uM incubated overnight at 37 degC; type: functional, organism-based; summary of the method: as §1
# Escherichia coli [18] = assay: Antimicrobial activity against Escherichia coli ATCC 25922 assessed as zone of inhibition at 2450 uM incubated overnight at 37 degC; type: functional, organism-based; summary of the method: as §1
# Pseudomonas aeruginosa [19] = assay: Antimicrobial activity against Pseudomonas aeruginosa ATCC 27853 assessed as zone of inhibition at 3905 uM incubated overnight at 37 degC; type: functional, organism-based; summary of the method: as §1
# Staphylococcus aureus [20] = assay: Antimicrobial activity against methicillin-resistant Staphylococcus aureus 344/2-32 assessed as zone of inhibition at 3905 uM incubated overnight at 37 degC; type: functional, organism-based
# Escherichia coli [21] = assay: Antimicrobial activity against Escherichia coli ATCC 25922 assessed as zone of inhibition at 3905 uM incubated overnight at 37 degC; type: functional, organism-based; summary of the method: as §1
# Candida albicans [22] = assay: Antimicrobial activity against Candida albicans ATCC 10231 assessed as zone of inhibition at 3905 uM incubated overnight at 37 degC; type: functional, organism-based; summary of the method: as §1
# Streptococcus pyogenes [23] = assay: Antimicrobial activity against Streptococcus pyogenes 345/1 assessed as zone of inhibition at 3905 uM incubated overnight at 37 degC; type: functional; conditions: read-out: IZ
# Staphylococcus aureus [24] = assay: Antimicrobial activity against Staphylococcus aureus ATCC 25923 assessed as zone of inhibition at 3905 uM incubated overnight at 37 degC; type: functional, organism-based; summary of the method: as §1
# Staphylococcus aureus [25] = assay: Antimicrobial activity against Staphylococcus aureus ATCC 25923 assessed as zone of inhibition at 3030 uM incubated overnight at 37 degC; type: functional, organism-based; summary of the method: as §1
# Escherichia coli [26] = assay: Antimicrobial activity against Escherichia coli ATCC 25922 assessed as zone of inhibition at 3030 uM incubated overnight at 37 degC; type: functional, organism-based; summary of the method: as §1
# Pseudomonas aeruginosa [27] = assay: Antimicrobial activity against Pseudomonas aeruginosa ATCC 27853 assessed as zone of inhibition at 3030 uM incubated overnight at 37 degC; type: functional; conditions: read-out: IZ; summary of the method: as §1
# Candida albicans [28] = assay: Antimicrobial activity against Candida albicans ATCC 10231 assessed as zone of inhibition at 3030 uM incubated overnight at 37 degC; type: functional, organism-based; summary of the method: as §1
# Streptococcus pyogenes [29] = assay: Antimicrobial activity against Streptococcus pyogenes 345/1 assessed as zone of inhibition at 3030 uM incubated overnight at 37 degC; type: functional, organism-based; summary of the method: as §1
# Staphylococcus aureus [30] = assay: Antimicrobial activity against methicillin-resistant Staphylococcus aureus 344/2-32 assessed as zone of inhibition at 3030 uM incubated overnight at 37 degC; type: functional, organism-based
# Escherichia coli [31] = assay: Antimicrobial activity against Escherichia coli ATCC 25922 assessed as zone of inhibition at 3675 uM incubated overnight at 37 degC; type: functional, organism-based; summary of the method: as §1
# Streptococcus pyogenes [32] = assay: Antimicrobial activity against Streptococcus pyogenes 345/1 assessed as zone of inhibition at 3675 uM incubated overnight at 37 degC; type: functional, organism-based
# Staphylococcus aureus [33] = assay: Antimicrobial activity against methicillin-resistant Staphylococcus aureus 344/2-32 assessed as zone of inhibition at 3675 uM incubated overnight at 37 degC; type: functional, organism-based
# Candida albicans [34] = assay: Antimicrobial activity against Candida albicans ATCC 10231 assessed as zone of inhibition at 3675 uM incubated overnight at 37 degC; type: functional, organism-based; summary of the method: as §1
# Staphylococcus aureus [35] = assay: Antimicrobial activity against Staphylococcus aureus ATCC 25923 assessed as zone of inhibition at 3675 uM incubated overnight at 37 degC; type: functional, organism-based; summary of the method: as §1
# Pseudomonas aeruginosa [36] = assay: Antimicrobial activity against Pseudomonas aeruginosa ATCC 27853 assessed as zone of inhibition at 3675 uM incubated overnight at 37 degC; type: functional, organism-based; summary of the method: as §1
compound,measurement,setting,value
C[C@@H]1O[C@@H](OC[C@H]2O[C@@H](Oc3c(-c4ccc(O)c(O)c4)oc4cc(O)cc(O)c4c3=O)[C@H](O)[C@@H](O)[C@@H]2O)[C@H](O)[C@H](O)[C@H]1O,inhibition zone (IZ),Candida albicans [1],inactive
same,inhibition zone (IZ),Escherichia coli [2],inactive
same,inhibition zone (IZ),Staphylococcus aureus [3],inactive
same,inhibition zone (IZ),Streptococcus pyogenes [4],inactive
same,inhibition zone (IZ),Pseudomonas aeruginosa [5],inactive
same,inhibition zone (IZ),Staphylococcus aureus [6],inactive
O=Cc1cc(O)c2c(-c3cc(O)cc(O)c3)c(-c3ccc(O)cc3)oc2c1,zone of inhibition at 2762 µM,Streptococcus pyogenes [7],1 mm
same,inhibition zone (IZ),Candida albicans [8],inactive
same,inhibition zone (IZ),Pseudomonas aeruginosa [9],inactive
same,inhibition zone (IZ),Escherichia coli [10],inactive
same,inhibition zone (IZ),Staphylococcus aureus [11],inactive
same,zone of inhibition at 2762 µM,Staphylococcus aureus [12],1 mm
COC(OC)c1cc(O)c2c(-c3cc(O)cc(O)c3)c(-c3ccc(O)cc3)oc2c1,inhibition zone (IZ),Candida albicans [13],inactive
same,inhibition zone (IZ),Staphylococcus aureus [14],inactive
same,inhibition zone (IZ),Pseudomonas aeruginosa [15],inactive
same,inhibition zone (IZ),Streptococcus pyogenes [16],inactive
same,inhibition zone (IZ),Staphylococcus aureus [17],inactive
same,inhibition zone (IZ),Escherichia coli [18],inactive
O=C1C(c2ccccc2)=Cc2cccc3cccc1c23,inhibition zone (IZ),Pseudomonas aeruginosa [19],inactive
same,inhibition zone (IZ),Staphylococcus aureus [20],inactive
same,inhibition zone (IZ),Escherichia coli [21],inactive
same,inhibition zone (IZ),Candida albicans [22],inactive
same,zone of inhibition at 3905 µM,Streptococcus pyogenes [23],2 mm
same,inhibition zone (IZ),Staphylococcus aureus [24],inactive
O=C(/C=C/c1ccc(O)cc1)c1c(O)cc(O)cc1O[C@@H]1O[C@H](CO)[C@@H](O)[C@H](O)[C@H]1O,inhibition zone (IZ),Staphylococcus aureus [25],inactive
same,inhibition zone (IZ),Escherichia coli [26],inactive
same,zone of inhibition at 3030 µM,Pseudomonas aeruginosa [27],2 mm
same,inhibition zone (IZ),Candida albicans [28],inactive
same,inhibition zone (IZ),Streptococcus pyogenes [29],inactive
same,inhibition zone (IZ),Staphylococcus aureus [30],inactive
O=C1C(O)=Cc2cccc3ccc(-c4ccccc4)c1c23,inhibition zone (IZ),Escherichia coli [31],inactive
same,inhibition zone (IZ),Streptococcus pyogenes [32],inactive
same,inhibition zone (IZ),Staphylococcus aureus [33],inactive
same,inhibition zone (IZ),Candida albicans [34],inactive
same,inhibition zone (IZ),Staphylococcus aureus [35],inactive
same,inhibition zone (IZ),Pseudomonas aeruginosa [36],inactive

# Source: ChEMBL document CHEMBL3593182, “Phytochemical Investigation of the Constituents Derived from the Australian Plant Macropidia fuliginosa” (2015)
